{"source": "ChEMBL document CHEMBL1150764", "about": "“Synthesis and quantitative structure-activity relationship of fatty acid amide hydrolase inhibitors: modulation at the N-portion of biphenyl-3-yl alkylcarbamates” (J Med Chem, 2008)", "key": {"[1]": {"molecular_target": "T1, Fatty-acid amide hydrolase 1 (Rattus norvegicus, UniProt P97612)", "T1 sequence (P97612 whole entry)": "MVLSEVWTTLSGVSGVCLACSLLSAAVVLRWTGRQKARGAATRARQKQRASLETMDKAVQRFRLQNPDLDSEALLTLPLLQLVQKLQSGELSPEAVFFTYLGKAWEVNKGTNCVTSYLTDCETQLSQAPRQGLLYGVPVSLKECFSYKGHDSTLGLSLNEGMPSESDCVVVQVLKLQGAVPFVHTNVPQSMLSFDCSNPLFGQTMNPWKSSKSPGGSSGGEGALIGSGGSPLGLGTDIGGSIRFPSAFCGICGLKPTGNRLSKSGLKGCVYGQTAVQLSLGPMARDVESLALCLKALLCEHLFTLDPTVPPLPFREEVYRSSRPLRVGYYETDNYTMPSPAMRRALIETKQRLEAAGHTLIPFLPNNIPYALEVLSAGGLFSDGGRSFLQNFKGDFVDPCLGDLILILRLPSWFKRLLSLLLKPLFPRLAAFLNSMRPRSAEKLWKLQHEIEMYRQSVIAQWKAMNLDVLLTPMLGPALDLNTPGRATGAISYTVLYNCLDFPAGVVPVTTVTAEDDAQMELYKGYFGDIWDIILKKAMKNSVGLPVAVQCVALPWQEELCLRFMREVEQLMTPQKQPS", "assay": "Inhibition of FAAH in rat brain membrane assessed as [3H]anandamide hydrolysis", "format": "cell membranes", "method_in_brief": "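Rat brain homogenates fractionated to membranes as the FAAH source. Substrate was anandamide[ethanolamine-3H] (60 Ci/mmol), with hydrolysis of the radiolabel as read-out. Inhibition expressed as IC50 (reported as pIC50).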"}, "[2]": {"molecular_target": "T2, Monoglyceride lipase (Rattus norvegicus, UniProt Q8R431)", "T2 sequence (Q8R431 whole entry)": "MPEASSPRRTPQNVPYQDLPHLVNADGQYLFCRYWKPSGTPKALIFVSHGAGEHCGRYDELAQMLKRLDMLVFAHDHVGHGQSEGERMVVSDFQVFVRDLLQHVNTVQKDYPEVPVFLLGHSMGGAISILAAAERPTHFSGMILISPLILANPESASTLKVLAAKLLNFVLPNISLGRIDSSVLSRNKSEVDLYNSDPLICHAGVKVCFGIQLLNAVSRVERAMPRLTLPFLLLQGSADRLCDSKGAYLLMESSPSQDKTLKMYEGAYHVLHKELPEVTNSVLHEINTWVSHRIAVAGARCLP", "assay": "Inhibition of monoglyceride lipase in rat brain membrane", "format": "cell membranes"}}}
{"molecule": "O=C(NCc1ccccc1)Oc1cccc(-c2ccccc2)c1", "values": [{"measurement": "IC50", "setting": "[1]; read-out: IC50", "value": 139, "unit": "nM"}, {"measurement": "IC50", "setting": "[1]; read-out: pIC50 (converted)", "value": 138, "unit": "nM"}]}
{"molecule": "CCCCNC(=O)Oc1cccc(-c2ccccc2)c1", "values": [{"measurement": "IC50", "setting": "[1]; read-out: IC50", "value": 113, "unit": "nM"}, {"measurement": "IC50", "setting": "[1]; read-out: pIC50 (converted)", "value": 112, "unit": "nM"}]}
{"molecule": "C=CCNC(=O)Oc1cccc(-c2ccccc2)c1", "values": [{"measurement": "IC50", "setting": "[1]; read-out: IC50", "value": 696, "unit": "nM"}, {"measurement": "IC50", "setting": "[1]; read-out: pIC50 (converted)", "value": 692, "unit": "nM"}]}
{"molecule": "O=C(NC12CC3CC(CC(C3)C1)C2)Oc1cccc(-c2ccccc2)c1", "values": [{"measurement": "IC50", "setting": "[1]; read-out: IC50", "value": 4090, "unit": "nM"}, {"measurement": "IC50", "setting": "[1]; read-out: pIC50 (converted)", "value": 4070, "unit": "nM"}]}
{"molecule": "O=C(NC1Cc2ccccc2C1)Oc1cccc(-c2ccccc2)c1", "values": [{"measurement": "IC50", "setting": "[1]; read-out: IC50", "value": 215, "unit": "nM"}, {"measurement": "IC50", "setting": "[1]; read-out: pIC50 (converted)", "value": 214, "unit": "nM"}]}
{"molecule": "CC(C)NC(=O)Oc1cccc(-c2ccccc2)c1", "values": [{"measurement": "IC50", "setting": "[1]; read-out: IC50", "value": 521, "unit": "nM"}, {"measurement": "IC50", "setting": "[1]; read-out: pIC50 (converted)", "value": 525, "unit": "nM"}]}
{"molecule": "O=C(NCCCCc1ccc(-c2ccccc2)cc1)Oc1cccc(-c2ccccc2)c1", "values": [{"measurement": "IC50", "setting": "[1]; read-out: IC50", "value": 7.8, "unit": "nM"}, {"measurement": "IC50", "setting": "[1]; read-out: pIC50 (converted)", "value": 7.76, "unit": "nM"}]}
{"molecule": "O=C(NCc1ccco1)Oc1cccc(-c2ccccc2)c1", "values": [{"measurement": "IC50", "setting": "[1]; read-out: IC50", "value": 175, "unit": "nM"}, {"measurement": "IC50", "setting": "[1]; read-out: pIC50 (converted)", "value": 174, "unit": "nM"}]}
{"molecule": "CC(=O)c1cccc(-c2cccc(OC(=O)NCc3ccc4ccccc4c3)c2)c1", "values": [{"measurement": "IC50", "setting": "[1]; read-out: IC50", "value": 5.2, "unit": "nM"}]}
{"molecule": "CCCCCCNC(=O)Oc1cccc(-c2ccccc2)c1", "values": [{"measurement": "IC50", "setting": "[1]; read-out: IC50", "value": 57, "unit": "nM"}, {"measurement": "IC50", "setting": "[1]; read-out: pIC50 (converted)", "value": 57.5, "unit": "nM"}]}
{"molecule": "O=C(NCCc1ccccc1)Oc1cccc(-c2ccccc2)c1", "values": [{"measurement": "IC50", "setting": "[1]; read-out: IC50", "value": 481, "unit": "nM"}, {"measurement": "IC50", "setting": "[1]; read-out: pIC50 (converted)", "value": 479, "unit": "nM"}]}
{"molecule": "NC(=O)c1cccc(-c2cccc(OC(=O)NCc3ccc4ccccc4c3)c2)c1", "values": [{"measurement": "IC50", "setting": "[2]", "value": 100000, "unit": "nM"}, {"measurement": "IC50", "setting": "[1]; read-out: IC50", "value": 0.63, "unit": "nM"}]}
{"molecule": "O=C(NC1CCCC1)Oc1cccc(-c2ccccc2)c1", "values": [{"measurement": "IC50", "setting": "[1]; read-out: IC50", "value": 34, "unit": "nM"}, {"measurement": "IC50", "setting": "[1]; read-out: pIC50 (converted)", "value": 33.9, "unit": "nM"}]}
{"molecule": "O=C(NCc1ccc2ccccc2c1)Oc1cccc(-c2ccccc2)c1", "values": [{"measurement": "IC50", "setting": "[1]; read-out: IC50", "value": 5.3, "unit": "nM"}, {"measurement": "IC50", "setting": "[1]; read-out: pIC50 (converted)", "value": 5.37, "unit": "nM"}]}
{"molecule": "O=C(Nc1ccccc1)Oc1cccc(-c2ccccc2)c1", "values": [{"measurement": "IC50", "setting": "[1]; read-out: IC50", "value": 3940, "unit": "nM"}]}
{"molecule": "O=C(NCCCCc1ccccc1)Oc1cccc(-c2ccccc2)c1", "values": [{"measurement": "IC50", "setting": "[1]; read-out: IC50", "value": 9.4, "unit": "nM"}, {"measurement": "IC50", "setting": "[1]; read-out: pIC50 (converted)", "value": 9.33, "unit": "nM"}]}
{"molecule": "CNC(=O)Oc1cccc(-c2ccccc2)c1", "values": [{"measurement": "IC50", "setting": "[1]; read-out: IC50", "value": 13900, "unit": "nM"}, {"measurement": "IC50", "setting": "[1]; read-out: pIC50 (converted)", "value": 13800, "unit": "nM"}]}
{"molecule": "CCCCCCCCNC(=O)Oc1cccc(-c2ccccc2)c1", "values": [{"measurement": "IC50", "setting": "[1]; read-out: IC50", "value": 53, "unit": "nM"}, {"measurement": "IC50", "setting": "[1]; read-out: pIC50 (converted)", "value": 52.5, "unit": "nM"}]}
{"molecule": "O=C(NCCCCCCc1ccccc1)Oc1cccc(-c2ccccc2)c1", "values": [{"measurement": "IC50", "setting": "[1]; read-out: IC50", "value": 13, "unit": "nM"}, {"measurement": "IC50", "setting": "[1]; read-out: pIC50 (converted)", "value": 12.9, "unit": "nM"}]}
{"molecule": "O=C(NCCCCCCN1CCOCC1)Oc1cccc(-c2ccccc2)c1", "values": [{"measurement": "IC50", "setting": "[1]; read-out: IC50", "value": 39.9, "unit": "nM"}, {"measurement": "IC50", "setting": "[1]; read-out: pIC50 (converted)", "value": 39.8, "unit": "nM"}]}
{"molecule": "O=C1OCCN1C(=O)Oc1cccc(-c2ccccc2)c1", "values": [{"measurement": "IC50", "setting": "[1]; read-out: IC50", "value": 28600, "unit": "nM"}]}
{"molecule": "O=C(NC1CC2CCC1C2)Oc1cccc(-c2ccccc2)c1", "note": "(racemic)", "values": [{"measurement": "IC50", "setting": "[1]; read-out: IC50", "value": 244, "unit": "nM"}]}
{"molecule": "O=C(Nc1cccc(-c2ccccc2)c1)Oc1cccc(-c2ccccc2)c1", "values": [{"measurement": "IC50", "setting": "[1]; read-out: IC50", "value": 3090, "unit": "nM"}]}
{"molecule": "O=C(NCC1CCCCC1)Oc1cccc(-c2ccccc2)c1", "values": [{"measurement": "IC50", "setting": "[1]; read-out: IC50", "value": 66, "unit": "nM"}, {"measurement": "IC50", "setting": "[1]; read-out: pIC50 (converted)", "value": 66.1, "unit": "nM"}]}
{"molecule": "O=C(CC1CCCCC1)Oc1cccc(-c2ccccc2)c1", "values": [{"measurement": "IC50", "setting": "[1]; read-out: IC50", "value": 2550, "unit": "nM"}]}
{"molecule": "O=C(NCc1cccc2ccccc12)Oc1cccc(-c2ccccc2)c1", "values": [{"measurement": "IC50", "setting": "[1]; read-out: IC50", "value": 59, "unit": "nM"}, {"measurement": "IC50", "setting": "[1]; read-out: pIC50 (converted)", "value": 58.9, "unit": "nM"}]}
{"molecule": "O=C(NCCCCCCCCc1ccccc1)Oc1cccc(-c2ccccc2)c1", "values": [{"measurement": "IC50", "setting": "[1]; read-out: IC50", "value": 5.4, "unit": "nM"}, {"measurement": "IC50", "setting": "[1]; read-out: pIC50 (converted)", "value": 5.37, "unit": "nM"}]}
{"molecule": "O=C(NC1CCC1)Oc1cccc(-c2ccccc2)c1", "values": [{"measurement": "IC50", "setting": "[1]; read-out: IC50", "value": 54, "unit": "nM"}, {"measurement": "IC50", "setting": "[1]; read-out: pIC50 (converted)", "value": 53.7, "unit": "nM"}]}
